Test results: ChEMBL document CHEMBL1158546, “Discovery of novel and potent leukotriene B4 receptor antagonists. Part 1” (J Med Chem, 2010); call rule not given here
In brackets after ≈: the same amount, converted by molar mass.

How the values were obtained:
[1] = target: T1, Leukotriene B4 receptor 1 (Homo sapiens, UniProt Q15722); assay: Antagonist activity at BLT1 receptor expressed in human HL60 cells assessed as inhibition of LTB4-stimulated calcium flux after 30 mins; type: functional, cell-based, HL-60
T1 sequence (Q15722 whole entry): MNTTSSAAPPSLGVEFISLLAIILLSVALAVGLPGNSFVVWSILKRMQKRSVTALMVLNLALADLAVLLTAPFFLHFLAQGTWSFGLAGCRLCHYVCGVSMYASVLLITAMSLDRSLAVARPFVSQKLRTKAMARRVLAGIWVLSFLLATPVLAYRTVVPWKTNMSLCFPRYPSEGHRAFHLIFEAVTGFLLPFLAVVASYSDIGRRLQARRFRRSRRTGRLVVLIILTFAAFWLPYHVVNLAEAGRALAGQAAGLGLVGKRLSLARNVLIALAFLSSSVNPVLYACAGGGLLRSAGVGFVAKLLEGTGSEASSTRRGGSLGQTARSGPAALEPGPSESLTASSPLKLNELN
Outline: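 HL-60 cells grown in RPMI-1640 with 20% FBS were plated at 2.0 × 10^5 cells/ml with 1 μM retinoic acid. They were dye-loaded in HBSS/20 mM HEPES/5 mM probenecid (0.05% BSA in the replacement buffer) for 1 h at 37 C. Compound (5 × 10^-11 to 3 × 10^-6 M final) was added for 30 min at room temperature, then 0.5 μM LTB4. Fluorescence was read every 1.5 s for 100 s and peak increase scored as % inhibition versus DMSO control.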

[2] = system: Neutrophil; assay: Inhibition of LTB4-stimulated human neutrophils migration after 30 mins by using CyQuant GR fluorescent dye; type: functional, cell-based
Outline: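 Human blood neutrophils (95-97% pure, isolated over Lympholyte-poly) at 5 × 10^6 cells/mL were preincubated with compound (3 × 10^-12 to 1 × 10^-6 M final) for 30 min at 37 C. Migration toward 100 ng/mL LTB4 across a polycarbonate membrane ran 90 min at 37 C. Migrated cells were lysed with CyQuant GR and read at 480/520 nm. IC50 was taken from a sigmoidal fit of % inhibition.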

[3] = target: T2, Cytochrome P450 2C9 (Homo sapiens, UniProt P11712); assay: Inhibition of CYP2C9 fluorescence method; type: ADME
T2 sequence (P11712 whole entry): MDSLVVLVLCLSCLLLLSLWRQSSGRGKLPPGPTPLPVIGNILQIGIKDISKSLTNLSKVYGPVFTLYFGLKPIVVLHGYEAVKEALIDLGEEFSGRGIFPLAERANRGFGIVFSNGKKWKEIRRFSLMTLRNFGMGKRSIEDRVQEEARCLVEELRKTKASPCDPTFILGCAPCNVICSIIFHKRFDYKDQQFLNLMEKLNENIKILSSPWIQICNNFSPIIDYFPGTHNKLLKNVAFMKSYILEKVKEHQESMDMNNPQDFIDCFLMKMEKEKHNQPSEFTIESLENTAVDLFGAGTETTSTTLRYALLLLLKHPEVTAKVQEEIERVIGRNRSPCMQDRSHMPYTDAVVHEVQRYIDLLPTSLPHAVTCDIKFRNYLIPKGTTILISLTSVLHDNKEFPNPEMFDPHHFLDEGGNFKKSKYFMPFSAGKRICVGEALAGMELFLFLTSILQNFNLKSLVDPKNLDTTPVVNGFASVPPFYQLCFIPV

[4] = target: T2, Cytochrome P450 2C9; assay: Inhibition of CYP2C9 by LC/MS method; type: ADME
[5] = target: Cytochrome P450 2C19 (Homo sapiens, UniProt P33261); assay: Inhibition of CYP2C19 fluorescence method; type: ADME
Chain of Cytochrome P450 2C19 (P33261 whole entry): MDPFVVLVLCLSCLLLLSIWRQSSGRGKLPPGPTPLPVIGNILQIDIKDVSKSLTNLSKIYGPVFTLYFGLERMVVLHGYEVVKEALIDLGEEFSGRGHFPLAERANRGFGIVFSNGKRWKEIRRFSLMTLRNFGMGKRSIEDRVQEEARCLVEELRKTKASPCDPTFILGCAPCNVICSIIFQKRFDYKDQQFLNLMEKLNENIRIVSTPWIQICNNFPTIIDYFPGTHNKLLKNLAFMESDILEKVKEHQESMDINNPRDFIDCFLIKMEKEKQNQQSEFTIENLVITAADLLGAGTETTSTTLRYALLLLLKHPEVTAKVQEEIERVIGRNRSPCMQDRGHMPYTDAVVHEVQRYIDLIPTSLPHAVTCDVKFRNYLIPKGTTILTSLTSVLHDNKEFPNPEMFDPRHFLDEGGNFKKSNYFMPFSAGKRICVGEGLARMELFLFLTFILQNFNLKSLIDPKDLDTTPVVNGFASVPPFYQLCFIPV
Outline: (§1)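 Cytochrome P450 high-throughput panel (1A2, 2D6, 2C9, 2C19, 3A4) using fluorogenic substrates; IC50 reported.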

[6] = target: T3, Leukotriene B4 receptor 2 (Homo sapiens, UniProt Q9NPC1); assay: Antagonist activity at FLAG-tagged human BLT2 receptor expressed in HEK293 cells assessed as inhibition of LTB4-stimulated calcium mobilization preincubated for 10 mins before LTB4 challenge; type: functional, cell-based
T3 sequence (Q9NPC1 whole entry): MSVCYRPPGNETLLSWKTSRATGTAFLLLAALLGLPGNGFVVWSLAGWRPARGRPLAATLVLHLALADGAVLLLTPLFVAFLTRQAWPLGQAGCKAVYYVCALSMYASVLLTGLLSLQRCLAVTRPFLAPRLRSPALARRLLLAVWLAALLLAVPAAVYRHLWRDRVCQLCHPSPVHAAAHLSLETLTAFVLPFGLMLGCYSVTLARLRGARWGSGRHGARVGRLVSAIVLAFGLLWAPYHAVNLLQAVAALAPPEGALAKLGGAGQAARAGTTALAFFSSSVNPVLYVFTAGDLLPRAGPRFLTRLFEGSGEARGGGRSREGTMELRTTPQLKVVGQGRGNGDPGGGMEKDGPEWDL

[7] = target: Cytochrome P450 2D6 (Homo sapiens, UniProt P10635); assay: Inhibition of CYP2D6 fluorescence method; type: ADME
Chain of Cytochrome P450 2D6 (P10635 whole entry): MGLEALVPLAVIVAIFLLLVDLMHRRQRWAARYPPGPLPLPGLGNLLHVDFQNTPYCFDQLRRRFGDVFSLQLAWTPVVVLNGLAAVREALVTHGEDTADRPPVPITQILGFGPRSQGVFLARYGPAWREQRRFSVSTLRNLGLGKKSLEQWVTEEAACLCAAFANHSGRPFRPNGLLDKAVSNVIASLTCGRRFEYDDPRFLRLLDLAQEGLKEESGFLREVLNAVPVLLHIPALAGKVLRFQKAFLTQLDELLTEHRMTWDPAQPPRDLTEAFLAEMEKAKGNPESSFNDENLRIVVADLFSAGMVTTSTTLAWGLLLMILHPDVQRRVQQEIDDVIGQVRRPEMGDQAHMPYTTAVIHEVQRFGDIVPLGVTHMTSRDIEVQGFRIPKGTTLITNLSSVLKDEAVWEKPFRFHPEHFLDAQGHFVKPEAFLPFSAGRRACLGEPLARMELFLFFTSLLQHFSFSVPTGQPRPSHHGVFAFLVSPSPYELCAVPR
Outline: (§2)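 High-throughput CYP panel covering 1A2, 2D6, 2C9, 2C19 and 3A4, using fluorogenic substrates. IC50 was determined in μM.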

[8] = target: T4, Voltage-gated inwardly rectifying potassium channel KCNH2 (Homo sapiens, UniProt Q12809); assay: Inhibition of human ERG expressed in CHO cells assessed as reduction of current amplitude
T4 sequence (Q12809 whole entry): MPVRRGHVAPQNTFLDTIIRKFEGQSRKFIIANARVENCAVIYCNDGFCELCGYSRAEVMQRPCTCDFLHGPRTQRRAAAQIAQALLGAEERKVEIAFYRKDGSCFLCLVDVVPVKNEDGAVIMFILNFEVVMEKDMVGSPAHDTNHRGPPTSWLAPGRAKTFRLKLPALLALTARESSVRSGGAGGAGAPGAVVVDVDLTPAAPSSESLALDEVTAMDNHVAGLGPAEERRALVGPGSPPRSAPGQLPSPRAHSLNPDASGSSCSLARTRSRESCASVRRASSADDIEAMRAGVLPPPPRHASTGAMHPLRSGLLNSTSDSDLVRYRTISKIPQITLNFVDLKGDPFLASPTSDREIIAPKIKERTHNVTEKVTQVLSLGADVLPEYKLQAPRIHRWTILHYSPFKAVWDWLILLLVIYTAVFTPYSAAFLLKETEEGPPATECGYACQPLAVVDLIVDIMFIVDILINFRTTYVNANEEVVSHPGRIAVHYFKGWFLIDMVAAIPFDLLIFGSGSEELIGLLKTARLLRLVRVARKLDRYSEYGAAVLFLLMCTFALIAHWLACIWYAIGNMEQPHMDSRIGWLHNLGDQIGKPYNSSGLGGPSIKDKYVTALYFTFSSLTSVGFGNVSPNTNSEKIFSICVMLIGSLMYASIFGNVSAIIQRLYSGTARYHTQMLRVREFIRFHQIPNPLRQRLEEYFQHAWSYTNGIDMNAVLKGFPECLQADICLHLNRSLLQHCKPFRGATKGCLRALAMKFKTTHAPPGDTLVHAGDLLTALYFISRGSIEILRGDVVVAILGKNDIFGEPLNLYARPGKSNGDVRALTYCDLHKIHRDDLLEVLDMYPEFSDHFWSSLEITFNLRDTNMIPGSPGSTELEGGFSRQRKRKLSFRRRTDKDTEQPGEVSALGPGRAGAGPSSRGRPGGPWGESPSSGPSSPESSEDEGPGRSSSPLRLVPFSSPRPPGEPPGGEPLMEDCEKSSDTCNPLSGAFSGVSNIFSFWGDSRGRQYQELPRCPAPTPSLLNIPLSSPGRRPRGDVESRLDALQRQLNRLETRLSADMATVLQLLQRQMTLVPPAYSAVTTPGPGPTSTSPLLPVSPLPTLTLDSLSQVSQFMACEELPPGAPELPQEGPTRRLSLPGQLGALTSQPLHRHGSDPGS

[9] = target: T5, Cytochrome P450 1A2 (Homo sapiens, UniProt P05177); assay: Inhibition of CYP1A2 by fluorescence method; type: ADME; outline: as §1
T5 sequence (P05177 whole entry): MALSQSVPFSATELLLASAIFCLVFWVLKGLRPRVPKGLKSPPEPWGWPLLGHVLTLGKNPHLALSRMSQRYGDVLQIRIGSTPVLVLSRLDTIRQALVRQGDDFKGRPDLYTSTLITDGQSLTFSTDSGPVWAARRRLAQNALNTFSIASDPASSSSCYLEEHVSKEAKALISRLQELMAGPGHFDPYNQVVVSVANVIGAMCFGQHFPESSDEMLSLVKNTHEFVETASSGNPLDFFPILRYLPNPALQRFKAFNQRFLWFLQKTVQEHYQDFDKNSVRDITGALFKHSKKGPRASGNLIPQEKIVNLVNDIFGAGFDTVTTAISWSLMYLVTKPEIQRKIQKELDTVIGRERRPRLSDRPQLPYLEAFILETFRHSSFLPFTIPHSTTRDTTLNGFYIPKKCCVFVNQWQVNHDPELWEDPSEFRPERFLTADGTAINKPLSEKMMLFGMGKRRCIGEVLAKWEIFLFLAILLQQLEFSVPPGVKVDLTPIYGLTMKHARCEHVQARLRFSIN

[10] = Lipophilicity, log D of compound at pH 7.4; settings: buffer
[11] = target: Cytochrome P450 3A4 (Homo sapiens, UniProt P08684); assay: Inhibition of CYP3A4 fluorescence method; type: ADME; outline: as §2
Chain of Cytochrome P450 3A4 (P08684 whole entry): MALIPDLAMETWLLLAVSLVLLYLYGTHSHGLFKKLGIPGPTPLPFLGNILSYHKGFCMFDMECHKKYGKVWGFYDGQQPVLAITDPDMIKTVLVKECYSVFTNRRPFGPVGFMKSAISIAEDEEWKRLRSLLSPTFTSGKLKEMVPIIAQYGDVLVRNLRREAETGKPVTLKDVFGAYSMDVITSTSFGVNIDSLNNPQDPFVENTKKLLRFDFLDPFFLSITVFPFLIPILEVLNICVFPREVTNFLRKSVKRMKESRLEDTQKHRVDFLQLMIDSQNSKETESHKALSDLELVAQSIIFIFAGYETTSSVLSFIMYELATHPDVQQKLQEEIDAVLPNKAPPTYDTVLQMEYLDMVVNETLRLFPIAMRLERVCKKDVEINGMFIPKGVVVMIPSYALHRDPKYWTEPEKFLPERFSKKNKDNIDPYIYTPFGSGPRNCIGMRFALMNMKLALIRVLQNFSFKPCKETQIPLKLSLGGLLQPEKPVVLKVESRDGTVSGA

[12] = Solubility of compound in small intestinal contents in the fed state at pH 5; type: ADME
Outline: (§3)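 Solubility measured in simulated intestinal fluid at pH 5.0 (fed) or pH 6.5 (fasted), reported in μg/mL.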

[13] = target: T1, Leukotriene B4 receptor 1; assay: Antagonist activity at FLAG-tagged human BLT1 receptor expressed in HEK293 cells assessed as inhibition of LTB4-stimulated calcium mobilization preincubated for 10 mins before LTB4 challenge; type: functional, cell-based
[14] = Solubility of compound in small intestinal contents in the fasted state at pH 6.5; type: ADME; outline: as §3
[15] = target: T4, Voltage-gated inwardly rectifying potassium channel KCNH2; assay: Inhibition of human ERG expressed in CHO cells at 3 uM assessed as reduction of current amplitude
[16] = Oral bioavailability in Sprague-Dawley rat at 10 mg/kg, po; type: ADME, organism-based; settings: in vivo
Outline: (§4)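 Rat single-dose PK, n = 3, with oral dosing at 10 mg/kg and intravenous dosing at 2.5 or 5 mg/kg.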

[17] = Half life in Sprague-Dawley rat at 5 mg/kg, iv; type: ADME, organism-based; set-up: dose 5 mg/kg, route intravenous; settings: in vivo; outline: as §4
[18] = Cmax in Sprague-Dawley rat at 10 mg/kg, po; type: ADME, organism-based; set-up: dose 10 mg/kg, route oral; settings: in vivo; outline: as §4
[19] = Half life in Sprague-Dawley rat at 10 mg/kg, po; type: ADME, organism-based; set-up: dose 10 mg/kg, route oral; settings: in vivo; outline: as §4
[20] = Volume of distribution at steady state in Sprague-Dawley rat at 5 mg/kg, iv; type: ADME, organism-based; set-up: dose 5 mg/kg, route intravenous; settings: in vivo, read-out: Vdss; outline: as §4
[21] = Tmax in Sprague-Dawley rat at 10 mg/kg, po; type: ADME, organism-based; set-up: dose 10 mg/kg, route oral; settings: in vivo; outline: as §4
[22] = Clearance in Sprague-Dawley rat at 5 mg/kg, iv; type: ADME, organism-based; set-up: dose 5 mg/kg, route intravenous; settings: in vivo; outline: as §4
[23] = Homo sapiens, Neutrophil, 0.5 h, read-out: IC50

## O=C(O)CCCOc1cccc(CCCCCCOc2cc(-c3ccccc3)cc(-c3ccsc3)c2)c1CCC(=O)O
[1]; read-out: IC50
  IC50: 0.36 nM
[2]; [23]
  IC50: 0.2 nM

## O=C(O)CCCOc1cccc(CCCCCCOc2cc(-c3ccc(F)cc3)cc(-c3ccc(F)cc3)c2)c1CCC(=O)O
[1]; read-out: IC50
  IC50: 8.5 nM

## O=C(O)CCCOc1cccc(CCCCCCOc2cc(-c3ccc4c(c3)OCO4)cc(-c3ccc4c(c3)OCO4)c2)c1CCC(=O)O
[1]; read-out: IC50
  IC50: 5.39 nM

## O=C(O)CCCOc1cccc(CCCCCCOc2cc(-c3ccsc3)cc(-c3ccnc(Cl)c3)c2)c1CCC(=O)O
[1]; read-out: IC50
  IC50: 0.57 nM

## O=C(O)CCCOc1cccc(CCCCCCOc2cc(-c3cncnc3)cc(-c3ccc4c(c3)OCO4)c2)c1CCC(=O)O
[1]; read-out: IC50
  IC50: 0.38 nM
[2]; [23]
  IC50: 0.2 nM

## O=C(O)CCCOc1cccc(CCCCCCOc2cc(-c3ccccc3)cc(-c3ccccc3)c2)c1CCC(=O)O
[3]
  IC50: > 50000 nM
[4]
  IC50: > 12500 nM
[5]
  IC50: > 7500 nM
[6]
  IC50: 628 nM
[7]
  IC50: > 7500 nM
[8]
  IC50: > 3000 nM
[9]
  IC50: > 7500 nM
[10]
  logD: 0.7
[11]
  IC50: > 7500 nM
[12]
  solubility: 338 µg/mL (≈ 582 µM)
[13]
  IC50: 38.5 nM
[1]; read-out: IC50
  IC50: 0.21 nM
[14]
  solubility: 27.3 µg/mL (≈ 47 µM)
[15]
  INH: Not Active

## O=C(O)CCCOc1cccc(CCCCCCOc2cc(-c3ccc(F)cc3)cc(-c3ccc4c(c3)OCCO4)c2)c1CCC(=O)O
[1]; read-out: IC50
  IC50: 60.2 nM

## O=C(O)CCCOc1cccc(CCCCCCOc2cc(-c3ccsc3)cc(-c3ccsc3)c2)c1CCC(=O)O
[1]; read-out: IC50
  IC50: 0.58 nM

## O=C(O)CCCOc1cccc(CCCCCCOc2cc(-c3ccc4c(c3)OCO4)cc(-c3ccccc3F)c2)c1CCC(=O)O
[3]
  IC50: 7600 nM
[5]
  IC50: > 7500 nM
[7]
  IC50: > 7500 nM
[9]
  IC50: > 7500 nM
[10]
  logD: 2.44
[11]
  IC50: > 7500 nM
[12]
  solubility: 38.1 µg/mL (≈ 59.3 µM)
[1]; read-out: IC50
  IC50: 0.61 nM
[2]; [23]
  IC50: 7.67 nM
[14]
  solubility: 27.1 µg/mL (≈ 42.2 µM)
[15]
  INH: Not Active

## O=C(O)CCCOc1cccc(CCCCCCOc2cc(-c3ccncc3)cc(-c3ccncc3)c2)c1CCC(=O)O
[3]
  IC50: 340 nM
[4]
  IC50: 900 nM
[16]
  bioavailability: 10%
[5]
  IC50: > 7500 nM
[6]
  IC50: 143 nM
[7]
  IC50: > 7500 nM
[17]
  half-life: 4.52 h
[9]
  IC50: > 7500 nM
[18]
  Cmax: 310 nM
[10]
  logD: 1.78
[11]
  IC50: > 7500 nM
[12]
  solubility: 61 µg/mL (≈ 105 µM)
[19]
  half-life: 4.52 h
[13]
  IC50: 71 nM
[1]; read-out: IC50
  IC50: 0.07 nM
[20]
  Vd: 1.55 L/kg
[14]
  solubility: 22.7 µg/mL (≈ 39 µM)
[21]
  Tmax: 5 h
[15]
  INH: Not Active
[22]
  clearance: 28.1 mL/min/kg

## O=C(O)CCCOc1cccc(CCCCCCOc2cc(-c3cncnc3)cc(-c3ccsc3)c2)c1CCC(=O)O
[1]; read-out: IC50
  IC50: 0.39 nM
[2]; [23]
  IC50: 20 nM

## O=C(O)CCCOc1cccc(CCCCCCOc2cc(-c3ccncc3)cc(-c3ccc4c(c3)OCO4)c2)c1CCC(=O)O
[1]; read-out: IC50
  IC50: 0.22 nM
[2]; [23]
  IC50: 0.1 nM

## O=C(O)CCCOc1cccc(CCCCCCOc2cc(-c3ccncc3)cc(-c3ccsc3)c2)c1CCC(=O)O
[1]; read-out: IC50
  IC50: 0.2 nM

## O=C(O)CCCOc1cccc(CCCCCCOc2cc(-c3cncnc3)cc(-c3cncnc3)c2)c1CCC(=O)O
[1]; read-out: IC50
  IC50: 5.35 nM

## O=C(O)CCCOc1cccc(CCCCCCOc2cc(-c3ccncc3)cc(-c3cccc(F)c3)c2)c1CCC(=O)O
[1]; read-out: IC50
  IC50: 0.18 nM
[2]; [23]
  IC50: 0.2 nM

## CCc1cc(C(C)=O)c(O)cc1OCCCCCC(C)(C)c1nn[nH]n1 [LY-255283]
[1]; hl-60
  IC50: Not Active
[2]; neutrophil
  IC50: Not Active

## O=C(O)CCCOc1cccc(CCCCCCOc2cc(-c3ccc4c(c3)OCCO4)cc(-c3ccc4c(c3)OCCO4)c2)c1CCC(=O)O
[1]; read-out: IC50
  IC50: 140 nM

## COc1ccc(-c2cc(OCCCCCCc3cccc(OCCCC(=O)O)c3CCC(=O)O)cc(-c3ccc4c(c3)OCO4)c2)cc1
[1]; read-out: IC50
  IC50: 3.27 nM

## O=C(O)CCCOc1cccc(CCCCCCOc2cc(-c3cccc(F)c3)cc(-c3ccc4[nH]ccc4c3)c2)c1CCC(=O)O
[1]; read-out: IC50
  IC50: 14 nM

## COc1ccc(-c2cc(OCCCCCCc3cccc(OCCCC(=O)O)c3CCC(=O)O)cc(-c3ccc(OC)cc3)c2)cc1
[1]; read-out: IC50
  IC50: 31.1 nM

## O=C(O)CCCOc1cccc(CCCCCCOc2cc(-c3ccccc3)cc(-c3ccc4c(c3)OCO4)c2)c1CCC(=O)O
[1]; read-out: IC50
  IC50: 0.58 nM
[2]; [23]
  IC50: 0.7 nM
